High-throughput results deposited in PubChem BioAssay by several laboratories.
FGF22 binding = binders of recombinant human FGF22 by thermal shift; actives 1.5% (n = 340,000); SYPRO orange fluorescence; percent of sucrose octasulfate shift, DMSO zero; Q9HCT0; activity (Tm shift, normalised), % at 9.99 µM; AID 651658;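 active = mean Tm shift, scaled 0 neutral to 100 positive control, at about 1.3% or above, every replicate too, limit read from the data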
Target sequence (Q9HCT0 whole entry, looked up): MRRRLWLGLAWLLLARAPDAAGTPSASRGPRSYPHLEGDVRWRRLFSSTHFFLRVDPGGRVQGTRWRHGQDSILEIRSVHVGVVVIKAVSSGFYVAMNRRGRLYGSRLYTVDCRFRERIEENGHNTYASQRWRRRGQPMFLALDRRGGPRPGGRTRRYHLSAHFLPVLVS
ZTA DNA inh = ZTA (EBV) inhibition in EBNA-1 counter-screen | P03206 | ZTA-DNA binding, fluorescence polarization | inhibition, % at 11 µM | actives 0.15% (n = 320,000); in the data active = inhibition above about 33%
Target sequence (P03206 whole entry, looked up): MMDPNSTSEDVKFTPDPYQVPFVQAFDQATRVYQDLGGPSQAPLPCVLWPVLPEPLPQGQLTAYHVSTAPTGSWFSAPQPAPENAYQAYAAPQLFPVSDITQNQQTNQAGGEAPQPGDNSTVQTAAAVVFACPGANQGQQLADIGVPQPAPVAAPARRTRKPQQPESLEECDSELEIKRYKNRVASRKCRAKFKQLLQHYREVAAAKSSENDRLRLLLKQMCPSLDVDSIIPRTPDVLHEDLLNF
NR3A LBD binder = modulators (binders) of human NR3A ligand-binding domain | NR3A LBD differential scanning fluorimetry, Tm shift; 0% = protein alone, 100% = glycine-bound protein | Tm shift relative to glycine control, % at 25 µM | actives 2.5% (n = 340,000);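 active = melting temperature shift of at least 10% of the positive control shift, at one fixed dose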
EBNA-1 inhibitor = blocks EBNA-1 binding to DNA; EBNA-1 DNA binding, fluorescence polarization; actives 0.34% (n = 300,000); inhibition, % at 14.8 µM; in the data active = inhibition above about 28%
NS3 helicase inh = blocks Hepatitis C virus NS3 helicase unwinding | inhibition, % at 10.9 µM | actives 0.56% (n = 290,000) | NS3 helicase DNA unwinding, Cy5 molecular beacon fluorescence | AID 1800;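 active = inhibition above the mean of all tested compounds plus 3 SD, set per campaign, cut at about 35% in these data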;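 note: 0% = DMSO wells and 100% = thioflavine S control wells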
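Control set: DMSO versus 110 µM thioflavine S; Material: NS3 helicase fragment of HCV; Measured by: Cy5 fluorescence at 0 and 60 min, beacon hairpin quenching; Read-out basis: percent inhibition from t60/t0 fluorescence ratio; Times: reaction time 60 min, 25 °C; Repeats: single replicate; Compound dosing: single dose, 10.9 µM nominal final, DMSO 0.8% final.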
DNA FID counter = fluorescent intercalator displacement, NS3 helicase counter-screen. AID 1845. inhibition, % at 7.9 µM. actives 0.17% (n = 290,000). DNA fluorescent intercalator displacement, fluorescence; in the data active = inhibition above about 37%;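 note: 0% = vehicle and 100% = reference compound; higher means more ethidium bromide displaced from hairpin DNA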
* marks the source's active call; other numbers are inactive results; nt = not tested or not shown. The list is not random: actives were taken first. Their share in the collection is about 3.6%.

SMILES	FGF22 binding	ZTA DNA inh	NR3A LBD binder	EBNA-1 inhibitor	NS3 helicase inh	DNA FID counter
CCOc1ccc(NC(=O)Nc2cccs2)cc1	nt	-6.6	18.8*	-10.2	2.0	-2.0
CCCNC1(C(N)=O)CCN(Cc2ccccc2)CC1	43.1*	nt	-0.8	nt	nt	nt
Cc1cc(SCC(=O)Nc2ccccc2)n2ncc(-c3ccccc3)c2n1	0.0	-3.6	31.7*	4.8	-7.6	-7.3
Cc1c(C(=O)N/N=C/c2c(O)ccc3ccccc23)nnn1-c1nonc1N	-0.1	-8.5	4.1	1.0	12.8	1.9
O=C(O)COc1ccc(Oc2ccccc2)cc1	nt	-2.7	2.9	-11.3	-1.8	2.6
CCOC(=O)CSc1ncc(-c2ccccc2)cn1	nt	-9.8	-1.9	4.3	-0.7	-6.5
Nc1ccccc1C(=O)NCc1ccc(F)cc1	-0.2	15.1	0.2	7.4	0.1	-4.7
CCCC#Cc1cnc2c(c1)C(=O)N([C@H](C)CO)C[C@H](C)[C@@H](CN(C)C(=O)Nc1ccc(OC)cc1)O2	-0.2	nt	nt	nt	nt	nt
CCOC(=O)c1sc(-c2ccc(F)cc2)cc1NC(=O)Nc1ccccc1OC	nt	-19.9	3.4	1.8	-5.3	2.4
O=C(C[C@H]1CC[C@H]2[C@@H](COC[C@H](O)CN2C(=O)Nc2ccc(F)cc2)O1)NCCCN1CCOCC1	-0.3	nt	nt	nt	nt	nt
COc1ccc(NC(=O)Nc2ccc3c(c2)[C@@H]2C[C@H](CC(=O)NCc4ccc5c(c4)OCO5)O[C@@H](CO)[C@@H]2O3)cc1	-0.1	nt	nt	nt	nt	nt
C[C@@H]1CCCCO[C@H](CN(C)C(=O)Nc2ccccc2)[C@H](C)CN([C@@H](C)CO)C(=O)c2cc(NC(=O)c3ccccc3)ccc2O1	-0.3	nt	nt	nt	nt	nt
Fc1ccc(-c2cc(C(F)(F)C(F)F)[nH]n2)cc1	0.1	-12.3	10.3*	10.4	-1.4	-0.1
C[C@H]1CN([C@@H](C)CO)C(=O)c2cc(C3=CCCCC3)cnc2O[C@H]1CN(C)C(=O)C1CCOCC1	0.0	nt	nt	nt	nt	nt
CC(C)NC(=O)N[C@H]1CC[C@@H](CCn2cc(-c3ccccc3)nn2)O[C@@H]1CO	-0.3	nt	nt	nt	nt	nt
CCOc1ccc(C(=O)Nc2ccc(NC(=O)c3ccco3)c(Cl)c2)cc1Br	0.1	-1.2	39.8*	16.3	-1.4	-4.0
C[C@H](CO)N1C[C@H](C)[C@H](CN(C)C(=O)Nc2ccc(F)cc2)Oc2ccc(NC(=O)Nc3ccc(C(F)(F)F)cc3)cc2CC1=O	1.2*	nt	nt	nt	nt	nt
COC(=O)C[C@@H]1CC[C@@H]2[C@H](COc3ccc(NC(=O)c4cc(C)on4)cc3C(=O)N2C)O1	0.2	nt	nt	nt	nt	nt
O=C(NCCS(=O)(=O)N1CCN(c2ccccc2F)CC1)c1ccc2c(c1)OCO2	-0.2	-6.1	30.6*	-3.3	nt	nt
CCc1cc(CN2CCOCC2)c(NC(=O)c2ccccc2)s1	43.2*	11.3	0.7	-4.3	12.5	-3.5
COc1ccc(C2CC(c3ccccc3)=NN2c2ccc(Cl)c(C(=O)O)c2)cc1 (stereo not given)	0.9	4.7	12.8*	0.0	-4.8	-10.7
O=C(C[C@@H]1CC[C@H]2[C@@H](COC[C@@H](O)CN2S(=O)(=O)c2cccc(Cl)c2)O1)N1CCOCC1	-0.3	nt	nt	nt	nt	nt
Oc1ccc(/C=N/N2CCCCC2)c(O)c1	-0.3	-0.7	33.4*	-13.1	11.3	-7.7
CC(=O)Nc1ccc(S(=O)(=O)NC2CC(=O)N(c3ccc4c(c3)OCCO4)C2)cc1 (stereo not given)	-0.3	-9.6	16.8*	-8.5	nt	nt
CCN1/C(=C2/SC(=S)NC2=O)Sc2ccccc21	43.4*	2.5	0.6	-0.7	12.2	-11.7
SMILES	FGF22 binding	ZTA DNA inh	NR3A LBD binder	EBNA-1 inhibitor	NS3 helicase inh	DNA FID counter
CCNC(=S)Nc1cccc([N+](=O)[O-])c1	nt	-8.1	nt	0.3	5.3	-3.2
O=C(Nc1cc(S(=O)(=O)N2CCCCC2)ccc1Cl)C1=NN(c2ccccc2)C(=O)CC1	0.0	-10.0	-5.9	-3.8	-1.2	-49.7
Fc1ccccc1-c1nc(NCc2ccco2)c2ccccc2n1	0.1	-27.1	-5.8	-0.6	-10.2	-1.2
CN1C(=O)c2cc(NC(=O)c3ccc(F)cc3)ccc2OC[C@H]2O[C@H](CC(=O)N3CCOCC3)CC[C@H]21	-0.2	nt	nt	nt	nt	nt
O=S(=O)(c1ccccc1)c1cnn2c(C(F)(F)F)cc(-c3ccc(F)cc3)nc12	nt	-1.8	14.2*	-1.2	6.8	6.4
COc1ccc2c3c([nH]c2c1)[C@H](CO)N(C(=O)C1CCCC1)CC31CN(C(=O)c2ccncc2)C1	-0.1	nt	nt	nt	nt	nt
COc1cc(OC)cc(C(=O)NC(=S)Nc2cc3oc4ccccc4c3cc2OC)c1	0.0	-8.8	1.6	-6.3	-7.0	-4.9
CCOC(=O)c1ccc(NC(=O)CC2S/C(=N/N=C/c3c[nH]c4ccccc34)NC2=O)cc1 (stereo not given)	nt	-16.7	29.1*	21.2	-17.1	12.0
Oc1nc(Nc2cccc(Cl)c2)sc1/C=C1\C=Nc2ccccc21	0.6	3.5	37.4*	-10.2	6.5	10.0
O=C(Nc1nc(-c2ccc(Cl)s2)cs1)c1ccccc1	nt	-4.0	15.1*	-17.7	-1.6	-0.9
C/C=C/c1ccc2c(c1)[C@@H]1[C@@H](CCN1C(=O)Cc1cccnc1)[C@H](CO)N2C	-0.3	nt	nt	nt	nt	nt
Cc1ccc(NC(=O)COc2nsnc2N2CCOCC2)cc1Cl	-0.5	-3.4	-8.1	-12.0	-3.1	-20.3
COc1ccc2c3c([nH]c2c1)[C@@H](CO)N(S(C)(=O)=O)CC31CCN(C(=O)Cc2cccnc2)CC1	0.1	nt	nt	nt	nt	nt
O=C(CSc1nnc2ccccn12)c1ccc(Cl)cc1	43.2*	-23.9	-0.7	-2.9	-0.8	-5.4
O=C(CCc1ccccc1)NNC(=O)Nc1ccc(Br)cc1	0.1	-3.9	11.9*	3.4	0.8	-1.6
C[C@H](CO)N1C[C@H](C)[C@H](CN(C)S(=O)(=O)c2cn(C)cn2)Oc2ccc(NC(=O)CCC(F)(F)F)cc2CC1=O	0.1	nt	nt	nt	nt	nt
Cn1nnnc1SCC(=O)Nc1ncc(C(F)(F)F)cc1Cl	43.5*	nt	2.6	nt	nt	nt
Cc1sc(NC(=O)C2CCCCC2C(=O)O)c(C(N)=O)c1-c1ccccc1 (stereo not given)	nt	-7.6	-1.3	-6.6	1.1	-35.2
C[C@H](CO)N1C[C@H](C)[C@H](CN(C)Cc2ccc(C(=O)O)cc2)Oc2ccc(NC(=O)Nc3ccc4c(c3)OCO4)cc2C1=O	-0.1	nt	nt	nt	nt	nt
O=C(Nc1ccc(Cl)c(Cl)c1)OCc1cnc(Cl)s1	nt	-9.4	12.1*	11.5	-0.1	3.3
Cc1nc2ccc(NC(=O)CCS(=O)(=O)c3ccccc3)cc2s1	0.2	-7.1	-1.1	-3.0	5.4	-9.9
Cc1ccc(CN2CCN(Cc3cn(C)nc3C)CC2CCO)o1 (stereo not given)	43.1*	-8.1	1.8	-10.1	-2.2	3.1
C[C@@H]1CN([C@H](C)CO)C(=O)Cc2cc(NC(=O)Cn3cnnn3)ccc2O[C@H]1CN(C)C(=O)NC1CCCCC1	-0.1	nt	nt	nt	nt	nt
